pEC50, pIC50: −log10 of the molar value.
What was measured:
[1] = Toxicity in mouse assessed as motor coordination impairment by measuring number of falls from rotarod at 50 mg/kg, ip measured after 45 mins by rotarod test; type: organism-based; details: in vivo
HepG2 [2] = assay: Cytotoxicity against human HepG2 cells at 10 times of EC50 concentration incubated for 2 hrs by MTT assay; type: cell-based; details: hepg2, 2 h
Outline: (§1)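 HepG2 cells in DMEM with 10% FBS at 37 °C, 5% CO2, grown to 70% confluence. 10^4 cells/well treated in serum-free medium for 2 h. MTT at 0.5 mg/mL for 2 h, formazan dissolved in DMSO, absorbance read at 570 nm. Viability as percent of control MTT reduction; sextuplicate, repeated twice.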

Ileum [3] = assay: Inhibition of calcium-induced contraction in K+-depolarized guinea pig longitudinal smooth muscle at 5 x 10^-5 M relative to control; type: tissue-based; details: Cavia porcellus, dose 5 10^-5M
[4] = Binding affinity to P-gp in dog MDCK-MDR1 cells using calcein-AM as substrate at 100 uM after 30 mins by fluorescence analysis; type: ADME, cell-based, Canis lupus familiaris; details: mdck-mdr1, 0.5 h
Outline: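 MDCK-MDR1 cells, 50,000/well, grown to confluence overnight. Compounds in medium incubated 30 min at 37 °C. Calcein-AM then added at 2.5 μM final for 30 min. Cells washed with ice-cold PBS; fluorescence read at 485/535 nm against untreated basal level.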

[5] = Toxicity in mouse assessed as motor coordination impairment by measuring number of falls from rotarod at 50 mg/kg, ip measured after 60 mins by rotarod test; type: organism-based; details: in vivo, 1 h
[6] = Toxicity in mouse assessed as motor coordination impairment by measuring number of falls from rotarod at 25 mg/kg, ip measured after 30 mins by rotarod test; type: organism-based; details: in vivo, 0.5 h
HepG2 [7] = assay: Cytotoxicity against human HepG2 cells at EC50 concentration incubated for 2 hrs by MTT assay; type: cell-based; details: hepg2, 2 h; outline: as §1
Right cardiac atrium [8] = assay: Negative inotropic activity in guinea pig spontaneously beating right atrium assessed as decrease in developed tension at 5 x 10^-6 M relative to control; type: ADME, tissue-based, Cavia porcellus; parameters: scale not given: the % may be the effect or the level left; details: 5 µM, dose 5 10^-6M
Outline: (§2)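 Spontaneously beating guinea pig right atria in PSS, pH 7.4, 35 °C, gassed with 95% O2–5% CO2. Isometric recording of rate and developed force. Compounds added cumulatively, 0.01–100 μM, each after steady state. Percent change from control; rate data n = 7–8. EC50 by probit analysis.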

Ileum [9] = assay: Inhibition of calcium-induced contraction in K+-depolarized guinea pig longitudinal smooth muscle; type: tissue-based; details: Cavia porcellus
[10] = Toxicity in mouse assessed as motor coordination impairment by measuring number of falls from rotarod at 50 mg/kg, ip measured after 30 mins by rotarod test; type: organism-based; details: in vivo, 0.5 h
Right cardiac atrium [11] = assay: Negative inotropic activity in guinea pig spontaneously beating right atrium assessed as decrease in developed tension; type: ADME, tissue-based; details: Cavia porcellus
Outline: (§3)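 Isometric recording of rate and developed force. Compounds added cumulatively, 0.01–100 μM, each after steady state. Percent change from control; rate data n = 7–8. EC50 by probit analysis.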

Aorta = assay: Inhibition of calcium-induced contraction in K+-depolarized guinea pig aortic strips at 1 x 10^-4 M relative to control; type: tissue-based; details: Cavia porcellus, dose 1 10^-4M
Outline: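 Helicoidal guinea pig aortic strips at 1 g resting force in PSS at 35 °C, contracted with 80 mM KCl (K+ replacing Na+). At plateau (about 45 min), compounds added cumulatively, 0.1–100 μM.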

[12] = Toxicity in mouse assessed as motor coordination impairment by measuring number of falls from rotarod at 25 mg/kg, ip measured after 60 mins by rotarod test; type: organism-based; details: in vivo, 1 h
Left cardiac atrium [13] = assay: Antiarrhythmic activity in 50 Hz sinusoidal alternating current-induced guinea pig left atrium arrhythmias model assessed as increase in threshold of ac-arrhythmia at 1 x 10^-5 M measured for every 30 mins relative to control; type: functional, Cavia porcellus; details: dose 1 10^-5M, 0.5 h, at 10 µM
Outline: (§4)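 Guinea pig left atria mounted between platinum field electrodes in modified Krebs-Henseleit (pH 7.4, 95% O2–5% CO2, 35 °C), isometric force recorded. 50 Hz sinusoidal AC of rising strength applied; current intensity (mA/cm²) producing extra beats taken as ac-arrhythmia threshold. Stabilized 60 min, then compounds added cumulatively every 30 min.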

Right cardiac atrium [14] = assay: Negative chronotropic activity in guinea pig spontaneously beating right atrium assessed as decrease in atrial rate at 1 x 10^-5 M relative to control; type: ADME, tissue-based, Cavia porcellus; parameters: scale not given: the % may be the effect or the level left; details: 10 µM, dose 1 10^-5M; outline: as §3
Left cardiac atrium [15] = assay: Negative inotropic activity in guinea pig left atrium assessed as decrease in 1 Hz driven developed tension; type: tissue-based; details: Cavia porcellus
Left cardiac atrium [16] = assay: Antiarrhythmic activity in 50 Hz sinusoidal alternating current-induced guinea pig left atrium arrhythmias model assessed as increase in threshold of ac-arrhythmia measured for every 30 mins relative to control; type: functional, tissue-based; details: Cavia porcellus, 0.5 h
Left cardiac atrium [17] = assay: Negative inotropic activity in guinea pig left atrium assessed as decrease in 1 Hz driven developed tension at 1 x 10^-5 M relative to control; type: tissue-based, Cavia porcellus; parameters: scale not given: the % may be the effect or the level left; details: 10 µM, dose 1 10^-5M
Outline: (§5)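 Guinea pig left atria paced at 1 Hz (rectangular pulses 0.6–0.8 ms, […]) in PSS, pH 7.4, 35 °C, 95% O2–5% CO2. Isometric developed tension recorded. Cumulative concentrations 0.01–100 μM in PSS, each added after steady state. Change expressed as percent of control (n = 5–6).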

[18] = Toxicity in mouse assessed as motor coordination impairment by measuring number of falls from rotarod at 25 mg/kg, ip measured after 45 mins by rotarod test; type: organism-based; details: in vivo
Left cardiac atrium [19] = assay: Potency index, ratio of mexiletine EC50 to test compound EC50 for negative inotropic activity in guinea pig left atrium assessed as decrease in developed tension; type: ADME, tissue-based, Cavia porcellus
Left cardiac atrium [20] = assay: Negative inotropic activity in guinea pig left atrium assessed as decrease in 1 Hz driven developed tension at 1 x 10^-7 M relative to control; type: ADME, tissue-based, Cavia porcellus; parameters: scale not given: the % may be the effect or the level left; details: 0.1 µM, dose 1 10^-7M; outline: as §5
Ileum [21] = assay: Inhibition of calcium-induced contraction in K+-depolarized guinea pig longitudinal smooth muscle at 1 x 10^-5 M relative to control; type: tissue-based; details: Cavia porcellus, dose 1 10^-5M
Left cardiac atrium [22] = assay: Potency index, ratio of mexiletine EC50 to test compound EC50 for antiarrhythmic activity in guinea pig left atrium model of current induced arrhythmias assessed as increase in threshold of ac-arrhythmia; type: functional, Cavia porcellus
[23] = Binding affinity to P-gp in dog MDCK-MDR1 cells using calcein-AM as substrate after 30 mins by fluorescence analysis; type: ADME, cell-based; details: Canis lupus familiaris, MDCK-MDR1, 0.5 h
Ileum [24] = assay: Inhibition of calcium-induced contraction in K+-depolarized guinea pig longitudinal smooth muscle at 1 x 10^-4 M relative to control; type: tissue-based; details: Cavia porcellus, dose 1 10^-4M
Left cardiac atrium [25] = assay: Antiarrhythmic activity in 50 Hz sinusoidal alternating current-induced guinea pig left atrium arrhythmias model assessed as increase in threshold of ac-arrhythmia at 1 x 10^-4 M measured for every 30 mins relative to control; type: functional, Cavia porcellus; details: dose 1 10^-4M, 0.5 h, at 100 µM; outline: as §4
Right cardiac atrium [26] = assay: Negative chronotropic activity in guinea pig spontaneously beating right atrium assessed as decrease in atrial rate; type: tissue-based; details: Cavia porcellus; outline: as §2
Left cardiac atrium [27] = assay: Negative inotropic activity in guinea pig left atrium assessed as decrease in 1 Hz driven developed tension at 1x 10^-4 M relative to control; type: ADME, tissue-based, Cavia porcellus; parameters: scale not given: the % may be the effect or the level left; details: 100 µM, dose 1 10^-4M; outline: as §5
Right cardiac atrium [28] = assay: Negative chronotropic activity in guinea pig spontaneously beating right atrium assessed as decrease in atrial rate at 1 x 10^-4 M relative to control; type: ADME, tissue-based, Cavia porcellus; parameters: scale not given: the % may be the effect or the level left; details: 100 µM, dose 1 10^-4M; outline: as §2

Compound: Cc1cccc(C)c1OCC(N)C(C)(C)C.Cl (stereo not given)
- Activity [1]: 1.8
- Activity (HepG2 [2]): Non-Toxic
- inhibition at 50 µM (Ileum [3]): 73%
- Activity [4]: Not Active
- Activity [5]: 1.2
- Activity [6]: 2.7
- Activity (HepG2 [7]): Non-Toxic
- Activity (Right cardiac atrium [8]): 77%
- pIC50 (Ileum [9]): 4.97
- Activity [10]: 3.1
- pEC50 (Right cardiac atrium [11]): 5.99
- inhibition at 100 µM (Aorta): 38%
- Activity [12]: 0.8
- Activity (Left cardiac atrium [13]): 71%
- Activity (Right cardiac atrium [14]): 7%
- pEC50 (Left cardiac atrium [15]): 7.38
- pEC50 (Left cardiac atrium [16]): 5.68
- Activity (Left cardiac atrium [17]): 92%
- Activity [18]: 1.7

Compound: Cc1cccc(C)c1OCC(N)Cc1ccccc1.Cl (stereo not given)
- Activity [1]: 3.5
- Activity (HepG2 [2]): Non-Toxic
- Ratio EC50 (Left cardiac atrium [19]): 4
- Activity (Left cardiac atrium [20]): 79%
- Activity [5]: 1.3
- Activity [6]: 2.9
- inhibition at 10 µM (Ileum [21]): 73%
- Activity (HepG2 [7]): Non-Toxic
- Activity (Right cardiac atrium [8]): 57%
- pIC50 (Ileum [9]): 5.44
- Activity [10]: 4.4
- pEC50 (Right cardiac atrium [11]): 7.18
- inhibition at 100 µM (Aorta): 33%
- Activity [12]: 1.2
- Ratio EC50 (Left cardiac atrium [22]): 2.7
- pEC50 [23]: 5.08
- Activity (Left cardiac atrium [13]): 169%
- Activity (Right cardiac atrium [14]): 24%
- pEC50 (Left cardiac atrium [15]): 7.92
- pEC50 (Left cardiac atrium [16]): 5.36
- Activity [18]: 1.9

Compound: Cc1cccc(C)c1OCC(C)N.Cl (stereo not given) [MEXILETINE HYDROCHLORIDE]
- Activity [1]: 3.5
- inhibition at 100 µM (Ileum [24]): 81%
- Activity (Left cardiac atrium [25]): 64%
- Activity [4]: Not Active
- Activity [6]: 1.3
- Activity [10]: 3.8
- pEC50 (Right cardiac atrium [26]): 7.85
- inhibition at 100 µM (Aorta): 5%
- pEC50 (Left cardiac atrium [15]): 7.35
- pEC50 (Left cardiac atrium [16]): 4.94
- Activity (Left cardiac atrium [17]): 90%
- Activity [18]: 0.8

Compound: Cc1cccc(C)c1OCC(N)C(C)C.Cl (stereo not given)
- Activity [1]: 2.1
- Activity (HepG2 [2]): Non-Toxic
- Activity (Left cardiac atrium [27]): 84%
- inhibition at 100 µM (Ileum [24]): 88%
- Activity (Left cardiac atrium [25]): 145%
- Activity [4]: Not Active
- Activity [5]: 1
- Activity [6]: 2.6
- Activity (HepG2 [7]): Non-Toxic
- pIC50 (Ileum [9]): 4.71
- Activity [10]: 3
- pEC50 (Right cardiac atrium [26]): 4.88
- inhibition at 100 µM (Aorta): 11%
- Activity [12]: 1.1
- Activity (Right cardiac atrium [28]): 55%
- pEC50 (Left cardiac atrium [15]): 7.68
- pEC50 (Left cardiac atrium [16]): 4.74
- Activity [18]: 2.2
